Compound activity (PubChem)
An excerpt weighted towards active compounds, which were near 5.8% of everything screened.
Pf Dd2 growth: P. falciparum Dd2 growth inhibition. SYBR Green, 72 h; stronger effect = lower value. activity change, % at 10 µM. 94,000 tested, 2.3% active; in the data active = activity change below about -80%; inconclusive = no clear call, values can overlap the other calls
KDM4C inh: inhibitors of human demethylase GASC-1 KDM4C | 96,000 tested, 0.15% active | GST-KDM4C 2-372, H3K9me3 peptide, LANCE TR-FRET | inhibition, % at 12.5 µM | AID 720574;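 active = mean replicate inhibition above about 25%, with at least 55% of replicates also reaching it, limit read from the data, passing the limit was not always enough; inconclusive = only one of those two conditions met; inactive = neither condition met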
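Compound: one test concentration per compound; Material: GST-GASC-1 enzyme fragment 2-372; Amount: GASC-1 enzyme at 10 nM final in reaction; Also added: H3K9me3 peptide substrate, Fe(II), 2-oxoglutarate; Technique: LANCE TR-FRET; Times: 30 min demethylation and 1 h detection at room temperature.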
IDH1 mut inh: inhibitors of human IDH1 R132H. O75874. IDH1 R132H reductase, diaphorase/resazurin fluorescence, 60 min. inhibition, % at 10 µM. 70,000 tested, 0.18% active. AID 624101; in the data active = inhibition above about 34%; inconclusive = no clear call, values can overlap the other calls; inactive = below about 11%
Target sequence (O75874 whole entry R132H): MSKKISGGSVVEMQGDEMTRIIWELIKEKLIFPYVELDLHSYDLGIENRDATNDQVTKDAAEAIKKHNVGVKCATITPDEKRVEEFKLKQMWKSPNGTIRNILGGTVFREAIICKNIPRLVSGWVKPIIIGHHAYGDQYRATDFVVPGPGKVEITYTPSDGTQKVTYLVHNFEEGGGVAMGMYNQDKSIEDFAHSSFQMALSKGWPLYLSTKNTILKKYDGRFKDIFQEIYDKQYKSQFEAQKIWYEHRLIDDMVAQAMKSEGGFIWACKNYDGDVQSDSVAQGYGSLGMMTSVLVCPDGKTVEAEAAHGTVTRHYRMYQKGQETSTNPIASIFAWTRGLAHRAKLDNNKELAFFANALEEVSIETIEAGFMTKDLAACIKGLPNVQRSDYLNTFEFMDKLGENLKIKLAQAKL
T cruzi growth-1: inhibitors of T. cruzi proliferation; T. cruzi beta-gal in NIH3T3, GalScreen luminescence, 90 h; inhibition, % at 8.34 µM; 77,000 tested, 5.9% active; AID 624255;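 active = mean inhibition above about 93%, with at least 55% of replicates each passing it, limit read from the data, passing the limit was not always enough; inconclusive = only one of those two conditions holds; inactive = neither condition holds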
T cruzi growth-2: inhibitors of T. cruzi proliferation; shares compounds with T cruzi growth-1; T. cruzi beta-gal in NIH3T3, GalScreen luminescence, 90 h; inhibition, % at 8.35 µM; 5,600 tested, 72% active;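 active = mean replicate inhibition above about 95% and at least 55% of replicates individually reaching it, limit read from the data; inconclusive = only one of the two criteria is met; inactive = neither criterion is met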
T cruzi growth-3: Trypanosoma cruzi proliferation inhibition. shares compounds with T cruzi growth-1. 5,600 tested, 21% active. T. cruzi beta-gal in NIH3T3, GalScreen luminescence, 90 h. inhibition, % at 2.09 µM;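 active = mean inhibition above about 95%, with at least 55% of replicates also reaching it, limit read from the data; inconclusive = meets just one of the two conditions; inactive = meets neither condition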
3T3 cytotox: NIH/3T3 (mouse) viability loss; shares compounds with T cruzi growth-1; NIH/3T3 viability, CellTiter-Glo ATP luminescence, 90 h; cytotoxicity (signal decrease), % at 8.35 µM; 5,600 tested, 14% active; AID 651742;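 active = mean signal decrease across replicates above about 35% based on untreated-well scatter, with enough replicates individually passing, limit read from the data; inconclusive = no rule stated though some were filed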
NIH3T3 tox 2: NIH/3T3 (mouse) viability loss | shares compounds with T cruzi growth-1 | NIH/3T3 viability, CellTiter-Glo ATP luminescence, 90 h | inhibition, % at 24.9 µM | 5,600 tested, 56% active | AID 651744;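 active = mean loss of cell viability signal at or above a set limit, and enough replicates individually reaching it; inconclusive = meets only the mean limit or only the replicate share; inactive = meets neither condition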
Each line names hits and unclear results; the compound was inactive in the other large screens (follow-up assays come after a bar, where shown).

O=C(C[C@@H]1CC[C@@H]2[C@H](COC[C@H](O)CN2Cc2ccc(Oc3ccccc3)cc2)O1)N1CCN(c2ccccc2)CC1	T cruzi growth-1 115.2 (no result: IDH1 mut inh) | T cruzi growth-2 inactive | T cruzi growth-3 inactive | 3T3 cytotox inactive | NIH3T3 tox 2 103.9
C[C@@H]1CN([C@H](C)CO)C(=O)c2c(c3ccccc3n2C)-c2ccccc2CO[C@@H]1CN(C)Cc1ccc(Oc2ccccc2)cc1	none (no result: IDH1 mut inh, T cruzi growth-1)
C[C@H]1CN([C@@H](C)CO)C(=O)c2cc(NC(=O)Nc3ccc(F)cc3)ccc2O[C@H]1CN(C)Cc1ccc(-c2ccccc2)cc1	T cruzi growth-1 98 | T cruzi growth-2 102 | T cruzi growth-3 103 | 3T3 cytotox inactive | NIH3T3 tox 2 103
COc1cccc(-c2ccc([C@@H]3[C@H](CO)N4CCCCN(C(=O)NC(C)C)C[C@@H]34)cc2)c1	T cruzi growth-1 102 (no result: IDH1 mut inh) | T cruzi growth-2 105 | T cruzi growth-3 inactive | 3T3 cytotox inactive | NIH3T3 tox 2 48
C[C@@H]1CN([C@@H](C)CO)C(=O)c2cc(C#CCN(C)C)cnc2O[C@@H]1CN(C)C(=O)CCN1CCCCC1	none
CCC(=O)N1CC[C@@H]2[C@H]1c1cc(-c3cccc(F)c3)ccc1N(C)[C@H]2CO	none (no result: IDH1 mut inh)
CC(C)c1ccc2oc(-c3ccc(NC(=O)COc4ccc([N+](=O)[O-])cc4)cc3)nc2c1	none (no result: Pf Dd2 growth, KDM4C inh, T cruzi growth-1)
CCCC#Cc1ccc2c(c1)O[C@H](CN(C)C(=O)c1ccccc1)[C@H](C)CN([C@@H](C)CO)S2(=O)=O	T cruzi growth-1 96 | T cruzi growth-2 102 | T cruzi growth-3 inactive | 3T3 cytotox inactive | NIH3T3 tox 2 26
O=C(C[C@@H]1CC[C@H]2[C@@H](COC[C@H](O)CN2C(=O)Nc2cccc(Cl)c2)O1)NCc1ccccc1F	T cruzi growth-1 119 (no result: IDH1 mut inh) | T cruzi growth-2 inactive | T cruzi growth-3 inactive | 3T3 cytotox inactive | NIH3T3 tox 2 inactive
O=C(NC1CCC1)[C@@H]1[C@@H](CO)[C@@H]2Cn3c(ccc(-c4ccc(F)cc4)c3=O)[C@H]1N2Cc1cocn1	none (no result: IDH1 mut inh, T cruzi growth-1)
CO[C@H]1CN(C)C(=O)c2ccc(NS(C)(=O)=O)cc2OC[C@H](C)N(C)C[C@@H]1C	none (no result: IDH1 mut inh, T cruzi growth-1)
COc1ccc(NC(=O)N(C)C[C@H]2OCCCC[C@@H](C)Oc3ccc(N(C)C)cc3C(=O)N([C@H](C)CO)C[C@H]2C)cc1	none (no result: IDH1 mut inh)
Cc1noc(C)c1S(=O)(=O)Nc1ccc2c(c1)C(=O)N([C@@H](C)CO)C[C@H](C)[C@@H](CN(C)Cc1ccc(C(F)(F)F)cc1)OCCCC[C@@H](C)O2	T cruzi growth-1 98 | T cruzi growth-2 inconclusive | T cruzi growth-3 inconclusive | 3T3 cytotox inactive | NIH3T3 tox 2 105
C[C@@H]1CN([C@H](C)CO)S(=O)(=O)c2ccc(C#Cc3ccccc3)cc2O[C@@H]1CN(C)C(=O)Nc1ccc2c(c1)OCO2	T cruzi growth-1 130 | T cruzi growth-2 106 | T cruzi growth-3 107 | 3T3 cytotox inactive | NIH3T3 tox 2 inactive
O=C(CSc1nc(C(F)(F)F)cc(=O)[nH]1)Nc1ccc(F)cc1	none (no result: Pf Dd2 growth, KDM4C inh, T cruzi growth-1)
COc1ccc(NC(=O)Nc2ccc3c(c2)C(=O)N([C@@H](C)CO)C[C@@H](C)[C@@H](CN(C)Cc2ccc(-c4ccccc4)cc2)O3)cc1	T cruzi growth-1 100 | T cruzi growth-2 104 | T cruzi growth-3 108 | 3T3 cytotox 55 | NIH3T3 tox 2 84
Cc1ccccc1S(=O)(=O)N1CC(=O)N2[C@@H](CO)[C@@H](c3ccc(C#CCC4CCCC4)cc3)[C@@H]2C1	none (no result: IDH1 mut inh, T cruzi growth-1)
O=C(c1cccc(F)c1)N1CCCCN2[C@@H](CO)[C@H](c3ccc(C#CC4(O)CCCC4)cc3)[C@@H]2C1	T cruzi growth-1 inconclusive (no result: IDH1 mut inh) | T cruzi growth-2 inactive | T cruzi growth-3 inactive | 3T3 cytotox inactive | NIH3T3 tox 2 inconclusive
CC(C)C#Cc1ccc2c(c1)O[C@@H](CN(C)C(=O)c1cccnc1)[C@H](C)CN([C@@H](C)CO)S2(=O)=O	KDM4C inh 52, IDH1 mut inh 81, T cruzi growth-1 103 | T cruzi growth-2 inactive | T cruzi growth-3 inactive | 3T3 cytotox inactive | NIH3T3 tox 2 39
C[C@@H]1CCCCO[C@H](CN(C)CC2CC2)[C@H](C)CN([C@@H](C)CO)C(=O)c2cc(NC(=O)C3CCCCC3)ccc2O1	none (no result: Pf Dd2 growth, T cruzi growth-1)
CC(C)NC(=O)Nc1ccc2c(c1)C(=O)N(C)[C@H]1CC[C@@H](CC(=O)Nc3ccccc3)O[C@H]1CO2	none (no result: IDH1 mut inh)
COc1ccc(C#Cc2ccc([C@@H]3[C@H]4CN(C(=O)Nc5ccccc5)CCCCN4[C@H]3CO)cc2)cc1	T cruzi growth-1 106 (no result: IDH1 mut inh) | T cruzi growth-2 inactive | T cruzi growth-3 inactive | 3T3 cytotox 94 | NIH3T3 tox 2 106
C[C@H](CO)N1C[C@H](C)[C@@H](CN(C)C(=O)Nc2ccc(C(F)(F)F)cc2)OCCCC[C@H](C)Oc2ccc(NC(=O)c3ccccc3)cc2C1=O	T cruzi growth-1 101 (no result: IDH1 mut inh) | T cruzi growth-2 110 | T cruzi growth-3 113 | 3T3 cytotox 36 | NIH3T3 tox 2 52
COc1ccc(-c2ccc3c(c2)O[C@@H](CN(C)C(=O)c2ccccc2F)[C@@H](C)CN([C@H](C)CO)S3(=O)=O)cc1	none
C/C=C/c1ccc2c(c1)O[C@H](CN(C)Cc1cccnc1)[C@@H](C)CN([C@H](C)CO)S2(=O)=O	IDH1 mut inh inconclusive, T cruzi growth-1 106 | T cruzi growth-2 103 | T cruzi growth-3 100 | 3T3 cytotox 48 | NIH3T3 tox 2 71
COc1ccccc1S(=O)(=O)N(C)C[C@H]1OCc2ccccc2-c2c(n(C)c3ccccc23)C(=O)N([C@@H](C)CO)C[C@H]1C	none
COCC#Cc1ccc2c(c1)O[C@@H](CN(C)CC1CCCC1)[C@H](C)CN([C@@H](C)CO)S2(=O)=O	Pf Dd2 growth inconclusive, T cruzi growth-1 106 | T cruzi growth-2 96 | T cruzi growth-3 inactive | 3T3 cytotox inactive | NIH3T3 tox 2 104
N#C[C@@H]1[C@@H](c2ccc(C3=CCCC3)cc2)[C@H](CO)N1C(=O)C1CCC1	none (no result: IDH1 mut inh)
CN1c2ccc(-c3ccccc3F)cc2[C@@H]2[C@@H](CCN2S(=O)(=O)c2ccc(F)cc2)[C@@H]1CO	T cruzi growth-1 inconclusive (no result: IDH1 mut inh) | T cruzi growth-2 95.8 | T cruzi growth-3 inconclusive | 3T3 cytotox 45.3 | NIH3T3 tox 2 46.5
C[C@H](CO)N1C[C@H](C)[C@H](CN(C)Cc2ccc3c(c2)OCO3)OCCCC[C@H](C)Oc2ccc(NC(=O)Nc3ccccc3)cc2C1=O	T cruzi growth-1 103 | T cruzi growth-2 106 | T cruzi growth-3 inactive | 3T3 cytotox inactive | NIH3T3 tox 2 104
CCCc1cn(CC[C@H]2CC[C@H](NC(=O)Cc3cccnc3)[C@@H](CO)O2)nn1	none
